Test results: PubChem BioAssay
Results filed as inconclusive are left out.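 The calls were made as follows, unless noted: active = viability increase at or above a cutoff of the median across tested compounds plus 3 SD (cut at about 8.5% in these data, passing the limit was not always enough); inconclusive = some gains above the cutoff, reason not given; inactive = the rest.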

Columns and labels:
[1] = OD615 S. cerevisiae growth inhibition, permissive medium, pilot counter-assay, permissive growth control for S. cerevisiae lifespan shortening project (AID 705;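 active = growth inhibition above 25% in both replicates, a cutoff set 3 SD above the mean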); settings: OD615, 24 h, at 10 µM, active compounds read high
Method in brief: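 assay system = Saccharomyces cerevisiae strain carrying genetically modified DeaD replicative-lifespan system | medium = SC raffinose/galactose permissive medium | dosing = 10 µM single dose, 0.25% DMSO | schedule = 24 h compound exposure at 30 °C after 4 h pre-growth | measured by = OD at 615 nm | read-out basis = growth inhibition from lowered OD615 after 24 h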

[2] = Restrictive medium S. cerevisiae growth inhibition, OD615, pilot screen of yeast lifespan reduction project, restrictive growth control (AID 706;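 active = growth inhibition above a set limit, 3 SD over mean compound inhibition, in both replicates, cut at about 43% in these data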;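 also: modified DeaD lifespan yeast strain shifted to restrictive glucose medium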); settings: OD615, 48 h, at 10 µM, active compounds read high
Method in brief: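 Buffer or medium: CSMM-D glucose medium. Material: genetically modified Saccharomyces cerevisiae, DeaD replicative lifespan assay strain. Times: 48 h compound exposure at 30 °C. Measured by: optical density at 615 nm.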

[3] = viability gain of MRP-1-high H69AR cells under doxorubicin, pilot screen, MRP-1 activator project, CellTiter-Glo, duplicate (AID 807); settings: H69AR viability with doxorubicin, CellTiter-Glo luminescence; at 10 µM; active compounds read high;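 also: compound pretreatment 18-22 h then 72 h combined with doxorubicin; 0% = doxorubicin alone and 100% = vehicle without doxorubicin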
[4] = growth suppression of beta-catenin knockout HCT116, pilot screen, human colon tumor cells (AID 823;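 active = cell viability at or below a set limit in both duplicate runs, the limit being the all-compound median minus 4 SD, cut at about 23% in these data, passing the limit was not always enough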;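 also: 0% = wells killed by 20 µM Hyamine and 100% = untreated DMSO cell wells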); settings: CellTiter-Glo, 60 h, at 10 µM, active compounds read low
[5] = growth suppression of PTEN-deleted HCT116, pilot screen, cell-based, HCT116 clonal line, CellTiter-Glo (AID 824;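 active = viability at or below 27.92% in each of two runs, the all-compound median minus 4 SD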;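 also: 0% = 20 µM Hyamine control and 100% = vehicle cell control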); settings: 60 h, at 10 µM, active compounds read low
[6] = inhibitors of the yeast RAM network, pilot screen, dse1pr::URA3 reporter, 5-FOA selection (AID 869;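 active = inhibition over a set limit, the all-compound mean plus 3 SD, in both replicate runs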;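 also: 0% = DMSO wells with no growth and 100% = 10 µM 1-NA-PP1 with full growth; RAM network block rescues cells from 5-FOA so hits raise OD615 growth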); settings: S. cerevisiae dse1pr::URA3 5-FOA growth, OD615, 2 d; at 10 µM; active compounds read high; strain carries analog-sensitive mutant Cbk1 kinase
[7] = RAM signaling pathway blockade in yeast – S. cerevisiae, Pdr1DBD-CYC8 efflux-inhibited sensitized strain, primary screen (AID 1298;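 active = RAM network inhibition above 8.4% in each of two replicates, 3 SD over the compound average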;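 also: 0% = DMSO untreated cells without growth and 100% = 10 µM 1-NA-PP1 full growth; higher means more yeast growth rescued from 5-FOA killing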); settings: S. cerevisiae cbk1-as DSE1-URA3 strain, 5-FOA growth OD615, 2 d; at 50 µM; active compounds read high

COc1ccc(-n2c(Cn3c(=O)sc4ccccc43)nnc2SCC(=O)N2CCCCC2)cc1
inactive: growth inhibition [1] 3.02% | growth inhibition [2] 19.9% | viability increase [3] -0.89% | viability [4] 99.6% | viability [5] 96.5% | inhibition [6] 0.19% | RAM network inhibition [7] 6.13%

CCN1CCN(CCNC(=O)c2ccc(CS(=O)(=O)c3c(Cl)cccc3Cl)o2)CC1
inactive: growth inhibition [1] 5.83% | growth inhibition [2] 6.53% | viability increase [3] -1.94% | viability [4] 110% | viability [5] 103% | inhibition [6] 2.98% | RAM network inhibition [7] 1.59%

O=C(NC(C(=O)c1ccccc1)N1CCCCC1)c1ccccc1 (configuration not stated)
inactive: growth inhibition [1] -8.09% | growth inhibition [2] -3.47% | viability increase [3] -2.31% | viability [4] 91.2% | viability [5] 98% | inhibition [6] -0.65% | RAM network inhibition [7] 1.67%

CN1CCN(c2ccccc2NC(=O)C(Cc2ccccc2)n2cccc2)CC1 (configuration not stated)
inactive: growth inhibition [1] -7.49% | growth inhibition [2] -4.39% | viability increase [3] -7.39% | viability [4] 55.6% | viability [5] 59.3% | inhibition [6] 2.68% | RAM network inhibition [7] 4.23%

CCn1c(=O)c2cc(C(=O)N3CCN(C(=O)c4ccco4)CC3)sc2c2ccccc21
inactive: growth inhibition [1] -1.96% | growth inhibition [2] -0.815% | viability increase [3] -3.68% | viability [4] 84% | viability [5] 86.3% | inhibition [6] 2.02% | RAM network inhibition [7] 7.64%

O=C(Nc1ccccc1)c1ccc(S(=O)(=O)N2CCCCC2)cc1
inactive: growth inhibition [1] 3.41% | growth inhibition [2] -0.37% | viability increase [3] 0.95% | viability [4] 97.8% | viability [5] 82.5% | inhibition [6] 0.395% | RAM network inhibition [7] 2.23%

c1ccc(-c2ccccc2-n2cnnn2)cc1
inactive: growth inhibition [1] 4.66% | growth inhibition [2] 3.99% | viability increase [3] -0.54% | viability [4] 97.3% | viability [5] 95.3% | inhibition [6] 1.77% | RAM network inhibition [7] 0.51%

O=S(=O)(NCCc1csc(-c2cccnc2)n1)c1ccc(Cl)s1
inactive: growth inhibition [1] -15.7% | growth inhibition [2] 13.1% | viability increase [3] 0.96% | viability [4] 87.6% | viability [5] 85.5% | inhibition [6] 1.76% | RAM network inhibition [7] 3.12%

O=C(NCc1cccs1)c1cnc2sccn2c1=O
inactive: growth inhibition [1] -9.93% | growth inhibition [2] 18% | viability increase [3] 0.04% | viability [4] 99.3% | viability [5] 89.9% | inhibition [6] 1.6% | RAM network inhibition [7] 0.36%

O=C(NCCc1csc(-c2cccnc2)n1)c1ccco1
inactive: growth inhibition [1] 4.59% | growth inhibition [2] 4.47% | viability increase [3] -4.68% | viability [4] 105% | viability [5] 98.6% | inhibition [6] 0.97% | RAM network inhibition [7] 2.36%

CSC1=NCCN1C(=O)c1cccs1
inactive: growth inhibition [1] -2.12% | growth inhibition [2] 11.1% | viability increase [3] 0.08% | viability [4] 99% | viability [5] 99.3% | inhibition [6] 1.11% | RAM network inhibition [7] 1.55%

O=C(NCCN1C(=O)C2C3C=CC(C3)C2C1=O)Nc1ccccc1 (configuration not stated)
inactive: growth inhibition [1] -8.45% | growth inhibition [2] 1.35% | viability increase [3] 0.28% | viability [4] 102% | viability [5] 93.2% | inhibition [6] 0.71% | RAM network inhibition [7] -0.05%

COCCOC(=O)C1=C(C)NC2=C(C(=O)CC(C)(C)C2)C1c1ccc(N(C)C)cc1 (configuration not stated)
inactive: growth inhibition [1] -16.1% | growth inhibition [2] -21.2% | viability increase [3] -0.49% | viability [4] 97.4% | viability [5] 98.3% | inhibition [6] -0.03% | RAM network inhibition [7] 3.6%

CC(C)N(CCc1ccncc1)C(=O)Nc1ccc(F)cc1
inactive: growth inhibition [1] 0.1% | growth inhibition [2] -7.37% | viability increase [3] -2.27% | viability [4] 102% | viability [5] 96.8% | inhibition [6] 1.21% | RAM network inhibition [7] 5.33%

O=C1CC(N2CCN(c3nc4ccccc4s3)CC2)C(=O)N1c1ccc(F)cc1 (configuration not stated)
inactive: growth inhibition [1] 0.4% | growth inhibition [2] 0.52% | viability increase [3] 6.28% | viability [4] 88.7% | viability [5] 94.3% | inhibition [6] 1.54% | RAM network inhibition [7] 3.67%

COCCCNC(=O)Cn1nnc(-c2ccc(NC(=O)c3ccc(F)cc3)cc2)n1
inactive: growth inhibition [1] -9.11% | growth inhibition [2] -28.5% | viability increase [3] 0.73% | viability [4] 99.7% | viability [5] 96.8% | inhibition [6] 0.705% | RAM network inhibition [7] 4.54%
